Hits are enriched below; roughly 2.1% of the tested compounds scored in any of these assays.
PGE2 EP2 inh – inhibitors of human EP2 prostaglandin E2 receptor; inhibition, % at 25 µM; C6 glioma cells expressing human EP2, cAMP TR-FRET; cells stimulated with saturating PGE2; actives 0.52% (n = 260,000);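 active = percent inhibition above 40 after rounding to a whole number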;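 also: rat C6 glioma host cells with rolipram phosphodiesterase inhibitor present; the protocol text gives 20 µM as final concentration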
Target sequence (P43116 whole entry, looked up): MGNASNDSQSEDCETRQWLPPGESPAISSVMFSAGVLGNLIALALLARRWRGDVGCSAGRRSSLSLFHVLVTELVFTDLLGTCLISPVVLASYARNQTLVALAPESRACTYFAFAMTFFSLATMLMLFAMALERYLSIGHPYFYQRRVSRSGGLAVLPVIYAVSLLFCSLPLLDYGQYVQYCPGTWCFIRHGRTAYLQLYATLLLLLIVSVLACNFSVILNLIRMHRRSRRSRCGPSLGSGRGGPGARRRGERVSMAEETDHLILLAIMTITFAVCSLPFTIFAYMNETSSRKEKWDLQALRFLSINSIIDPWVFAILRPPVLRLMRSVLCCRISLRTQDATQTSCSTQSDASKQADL
FXIIa inh 1536 – blocks human coagulation factor XIIa protease activity; purified FXIIa, Boc-QGR-AMC fluorogenic substrate, 2 h; inhibition, % at 5 µM; actives 0.3% (n = 220,000); AID 800; in the data active = inhibition above about 40%;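 also: 0% = enzyme with no compound and 100% = blank without enzyme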
FXIa inh 1536 – inhibitors of human coagulation factor XIa | purified FXIa, Boc-Glu-Ala-Arg-AMC fluorogenic substrate | P03951 | inhibition, % at 5 µM | actives 0.14% (n = 220,000);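 active = inhibition of at least 40%; inactive = inhibition below 40%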;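 also: fluorescence of freed AMC excited at 355 nm; 0% = enzyme without compound and 100% = no enzyme blank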
KLK5 inh – inhibitors of human kallikrein 5. Q9Y337. recombinant hK5, fluorogenic AMC substrate cleavage. inhibition, % at 5 µM. actives 0.59% (n = 210,000). AID 873;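 active = inhibition of 40% or more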;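 also: 0% = enzyme controls without compound and 100% = no-enzyme blanks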
Target sequence (Q9Y337 67-293 limits assumed): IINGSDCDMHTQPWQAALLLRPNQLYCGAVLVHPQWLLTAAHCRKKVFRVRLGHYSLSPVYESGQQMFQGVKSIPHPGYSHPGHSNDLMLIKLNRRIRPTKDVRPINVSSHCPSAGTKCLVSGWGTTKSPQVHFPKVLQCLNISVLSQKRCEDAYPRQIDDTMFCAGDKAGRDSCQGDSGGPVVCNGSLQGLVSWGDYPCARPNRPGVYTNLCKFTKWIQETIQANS
thrombin 1536 – blocks human thrombin protease activity | P00734 | alpha-thrombin, Boc-VPR-AMC fluorogenic substrate cleavage | inhibition, % at 5 µM | actives 0.26% (n = 220,000) | AID 1046;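 active = inhibition at or above 40%; inactive = inhibition below 40%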;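 also: 0% = enzyme with no compound and 100% = wells without enzyme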
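Test system: human alpha-thrombin; medium: pH 7.5 Tris-saline with Tween 20; times: reaction at room temperature; signal: AMC fluorescence at 355 nm excitation and 460 nm emission; also added: Boc-VPR-AMC substrate, 15 µM final; dosing: one concentration per compound, 5 µM, with 0.2% DMSO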
EP2 modulator – EP2 receptor (human) modulation; P43116; induction, % at 25 µM; EP2-expressing cells, cAMP HTRF FRET, PGE2 co-stimulation; actives 0.83% (n = 260,000);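 active = compounds whose cAMP rise, as percent of the full-agonist control response, exceeds 60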;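 also: rat C6 glioma line stably carrying human EP2 under a CMV promoter; the protocol text gives 20 µM as final concentration; 100% = response of wells given 1 µM PGE2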
EP2 cAMP induct – human EP2 receptor cAMP induction, negative in counter-screens | shares compounds with EP2 modulator | C6 glioma EP2 cells, cAMP HTRF induction; plus low (about EC15) PGE2 agonist | calls only at 20 µM (by protocol) | actives 47% (n = 1,300) | AID 1080;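 active = cAMP induction above 50% in the main assay while under 30% in all four parallel counter assays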;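 also: rat C6 glioma cells stably expressing human EP2 receptor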
* = called active by the depositor; i = inactive; . = not tested or not shown; + = active, no number.

SMILES | PGE2 EP2 inh | FXIIa inh 1536 | FXIa inh 1536 | KLK5 inh | thrombin 1536 | EP2 modulator | EP2 cAMP induct
N#CC1=C(N)C(C#N)(C#N)C(c2ccoc2)C2CN(Cc3ccccc3)CC=C12 (stereo unspecified) | 13 | . | . | . | . | -27 | .
O=C(COc1cccc2ccccc12)N1c2ccccc2CCc2ccccc21 | 11 | 11 | 0 | 3 | 0 | 66* | +
O=C(CCC1CCCN(c2ncccn2)C1)N1CCN(c2ccccn2)CC1 (stereo unspecified) | 11 | 13 | 5 | 2 | 0 | 4 | .
Cc1nc(SCCC(=O)O)c2ccccc2n1 | 25 | 4 | 2 | 2 | -7 | 83* | i
CCOC(=O)c1ccccc1NC(=O)C(C)Oc1ccccc1 (stereo unspecified) | 14 | 9 | 7 | 1 | -1 | 54 | +
COC(=O)c1ccc(-n2nc(C(F)(F)F)c3c2-c2ccoc2CC3)cc1 | 10 | 10 | -2 | -7 | -1 | 72* | i
CCOC(=O)c1sc(NC(=O)CCCCCN2C(=O)c3cccc4cccc(c34)C2=O)nc1C | 2 | 14 | 4 | -20 | -5 | 8 | .
COC(=O)c1[nH]c(C)c(/C(O)=C2\C(=O)C(=O)N(CCN(C)C)C2c2cc(OC)ccc2OC)c1C (stereo unspecified) | -1 | 19 | 2 | -16 | 4 | 18 | .
CCC(=O)N(Cc1ccccc1)Cc1cc2cc3c(cc2[nH]c1=O)OCCO3 | 13 | . | . | . | . | -7 | .
CCOc1ccccc1NC1c2ccccc2C(=O)N1c1ccc(C)cn1 (stereo unspecified) | 5 | 3 | 2 | -1 | 0 | 81* | i
Cc1ccc(C)c2[nH]c(=O)c(C(c3nnnn3CCc3ccccc3)N3CCOCC3)cc12 (stereo unspecified) | 11 | 16 | 9 | -19 | -12 | 6 | .
CC(c1ccccc1)c1nc2cnccn2c1NC(C)(C)C (stereo unspecified) | 7 | . | . | . | . | -55 | .
Cc1ccc2nc(SCC(=O)Nc3ccc(Br)cc3)c(C#N)cc2c1 | 16 | . | . | . | . | 40 | .
CN(C(=O)c1cccs1)C1CCS(=O)(=O)C1 (stereo unspecified) | 6 | . | . | . | . | 16 | .
CCOc1ccc(NC(=O)CN2CCC3(CC2)NC(=O)c2ccccc2O3)cc1 | 7 | . | . | . | . | 1 | .
Cc1cccc(-n2c(CCN3C(=O)c4ccccc4C3=O)nc3ccccc3c2=O)n1 | 20 | 13 | 2 | 0 | 2 | 16 | .
CSc1nnc(CSCc2ccc(Cl)cc2Cl)n1-c1ccccc1 | 5 | 11 | -3 | -1 | -5 | 61* | +
C=CCCCOc1ccc(C(=O)O)cc1 | 11 | 2 | -3 | -1 | -6 | 5 | .
C=CCn1c(SCC(=O)NCc2ccccc2)nc2sc(C)c(C)c2c1=O | 13 | . | . | . | . | -50 | .
Cc1cc(C(=O)NCC(=O)OCC(=O)NCCc2ccccc2)ccc1[N+](=O)[O-] | 7 | 11 | -1 | 2 | 5 | 6 | .
O=C(O)CCCSc1ccccc1 | 7 | . | . | . | . | 27 | .
CCc1nnc2n1N=C(c1ccc(-c3cc(Cl)ccc3Cl)o1)CS2 | 1 | 11 | -3 | -1 | 0 | 68* | +
C=CCn1c(O)c(N=NC(=S)Nc2ccccc2F)c2ccccc21 | 3 | 11 | 3 | -17 | -8 | 16 | .
CCn1c(=S)[nH]c2c(c1=O)C(C)(C)Cc1ccccc1-2 | 21 | 14 | 2 | 2 | 0 | 66* | i
O=S(=O)(c1ccccc1)c1nc(-c2ccco2)oc1N1CCCCCC1 | 15 | 6 | 1 | -7 | 1 | 68* | i
SMILES | PGE2 EP2 inh | FXIIa inh 1536 | FXIa inh 1536 | KLK5 inh | thrombin 1536 | EP2 modulator | EP2 cAMP induct
Cc1ccc(NCc2ccccc2OCc2ccccc2F)cc1 | 9 | 9 | 0 | -7 | -3 | 76* | i
CCCC(c1nnnn1Cc1ccco1)N(Cc1cc2cc(C)cc(C)c2[nH]c1=O)CC1CCCO1 (stereo unspecified) | 10 | . | . | . | . | -3 | .
Cc1nc2ccccc2c2nn(CC(=O)NC3CCCC3)c(=O)n12 | 4 | . | . | . | . | -81 | .
Oc1ccccc1Nc1nc(-c2cccnc2)nc2ccccc12 | 11 | . | . | . | . | -67 | .
CN(C)Cc1ccccc1Sc1cccc2ccccc12 | 8 | 6 | 3 | -23 | -2 | 75* | +
COC(=O)N/N=C/c1cn(Cc2ccccc2F)c2ccccc12 | 8 | 9 | 1 | 3 | -3 | -42 | .
O=C(Nc1ccccc1N1CCCCC1)c1cccc([N+](=O)[O-])c1 | 3 | 11 | 2 | -7 | -10 | 51 | +
CCOC(=O)c1ccc(CN(Cc2ccc(C)cc2)S(=O)(=O)c2cccc([N+](=O)[O-])c2)cc1 | 4 | 11 | 3 | -3 | 1 | 65* | i
Cc1ccc(C(=O)Nc2ccccc2C(=O)NCc2ccccc2)cc1 | 2 | 3 | 24 | -4 | -1 | 67* | i
CCOP(=O)(OCC)c1nc(-c2ccc(Cl)cc2)oc1NCc1ccccc1 | 4 | 3 | -2 | 0 | -10 | 78* | i
Cc1nc2ccccc2nc1SCC(=O)N1CCC(C)CC1 | 16 | 16 | 5 | -4 | 2 | 65* | i
O=C(CNCC1CCCO1)Nc1ccc(C2CCCCC2)cc1 (stereo unspecified) | 11 | . | . | . | . | -54 | .
Cc1ccc2c(c1)N(S(=O)(=O)c1ccc(F)cc1)C(C(C)(C)C)CO2 (stereo unspecified) | 9 | 22 | 11 | 7 | 4 | 77* | +
O=C(CC1CC2CCC1C2)Nc1nnc(-c2ccccc2Cl)s1 (stereo unspecified) | 14 | . | . | . | . | -9 | .
Cc1cc2ccccc2n2c(=O)n(CC(=O)N(C)C)nc12 | 8 | . | . | . | . | 3 | .
O=C(NC(=S)Nc1ccccc1O)c1ccc(-c2ccc(Cl)cc2)o1 | 15 | 6 | -5 | -16 | -2 | 2 | .
CCOc1ccc(-c2nnc3n2N=C(c2ccc(OC)cc2)CS3)cc1 | 3 | 10 | 2 | 2 | -3 | 75* | +
O=C(CSC1=NS(=O)(=O)c2ccccc21)Nc1ccccc1 | 17 | 17 | 6 | -8 | 5 | -20 | .
COc1ccc(-c2cc(-c3ccccc3)nc(N3CCCC3)n2)cc1OC | 5 | 2 | -13 | -32 | -6 | 64* | i
COc1ccc(N2CCN(c3nc4c(c(=O)[nH]c(=O)n4C)n3Cc3cccc(C)c3)CC2)cc1 | 7 | 6 | 2 | -12 | -2 | 70* | i
CNC(=O)c1cc2c(=O)n3cc(C)ccc3nc2n(CCc2ccccc2)c1=N | 4 | . | . | . | . | 8 | .

High-throughput results from PubChem.
